The text below walks through data of ChEMBL document CHEMBL1255218, “Development of molecular probes for the human 5-HT(6) receptor” (J Med Chem, 2010).

SMILES strings stand for the structures. pKi: −log10 of the molar value. Calls of active or inactive are those of the source. No cut-off for these calls is given here.

Test [1] has as its target T1, 5-hydroxytryptamine receptor 6 (Homo sapiens, UniProt P50406). Nature of the test: Binding affinity to human 5HT6 receptor expressed in COS7 cells assessed as emission fluorescence intensity. The class given is cell-based. Particulars: COS-7.
The target of test [2] is T1, 5-hydroxytryptamine receptor 6. Kind of test: Displacement of [3H]LSD from human 5HT6 receptor expressed in HEK293 cells. The class given is cell-based. Put shortly: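 Membranes from HEK-293 cells stably expressing human 5-HT6R, in 50 mM Tris-HCl, 10 mM MgCl2, 0.5 mM EDTA, pH 7.4. Incubated 60 min at 37 °C with 2.5 nM [3H]LSD and competitor (10^-5 to 10^-10 M). Nonspecific binding defined with 100 μM serotonin. Filtered on 0.5% PEI-soaked filters; scintillation count. Ki by Cheng-Prusoff; 2-4 experiments in triplicate.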
(In general: In a radioligand displacement assay an active substance lowers the binding of a labelled ligand.)

For test [3] the target is unchanged. Kind of test: Binding affinity to human 5HT6 receptor assessed as emission fluorescence intensity.

T1 sequence (P50406 whole entry): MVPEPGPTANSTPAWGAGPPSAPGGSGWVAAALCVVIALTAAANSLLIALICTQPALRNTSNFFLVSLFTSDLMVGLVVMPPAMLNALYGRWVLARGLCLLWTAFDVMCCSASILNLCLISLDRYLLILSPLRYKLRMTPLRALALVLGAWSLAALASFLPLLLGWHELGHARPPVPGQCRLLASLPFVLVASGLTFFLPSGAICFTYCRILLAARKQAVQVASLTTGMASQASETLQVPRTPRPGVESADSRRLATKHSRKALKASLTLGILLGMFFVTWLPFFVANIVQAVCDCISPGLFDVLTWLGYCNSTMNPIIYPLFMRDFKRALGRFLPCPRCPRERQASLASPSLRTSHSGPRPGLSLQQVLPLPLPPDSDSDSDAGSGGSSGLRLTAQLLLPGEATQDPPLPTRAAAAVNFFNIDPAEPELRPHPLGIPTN

For orientation: pKi means −log10 of the Ki, conventionally taken in molar units. As for `COc1ccc(N(S(=O)(=O)c2cccc3c(N(C)C)cccc23)S(=O)(=O)c2cccc3c(N(C)C)cccc23)cc1N1CCNCC1`, the Activity in test [1] worked out at 35 a.u. Besides, the pKi in test [2] is 6.87. In the same order, the values of `COc1ccc(NS(=O)(=O)c2sc3ccc(Cl)cc3c2C)cc1N1CCN(CCCCCCNS(=O)(=O)c2cccc3c(N(C)C)cccc23)CC1` are greater than 1000 a.u and 6.58.

On to `COc1ccc(NS(=O)(=O)c2cccc3c(N(C)C)cccc23)cc1N1CCNCC1`, for which, in test [1], the Activity came out at 52 a.u. The compound also had a pKi in test [2] of 8.10. On the same counts, the results for `Cc1c(S(=O)(=O)Nc2ccc(OCCCCCCCCNS(=O)(=O)c3cccc4c(N(C)C)cccc34)c(N3CCNCC3)c2)sc2ccc(Cl)cc12` are 700 a.u and 6.13.

On to `COc1ccc(NS(=O)(=O)c2sc3ccc(Cl)cc3c2C)cc1N1CCN(CCCCCCCCNS(=O)(=O)c2cccc3c(N(C)C)cccc23)CC1`, for which the Activity in test [1] was greater than 1000 a.u. In test [2], this compound had a negative-log Ki (pKi) of 6.35. For `COc1ccc(NS(=O)(=O)c2cccc3c(N(C)C)cccc23)cc1N1CCN(CCCCNS(=O)(=O)c2cccc3c(N(C)C)cccc23)CC1`, in test [1], the Activity is greater than 1000 a.u. Further, the pKi in test [2] is 6.76. In the same order, the values of `COc1ccc(NS(=O)(=O)c2sc3ccc(Cl)cc3c2C)cc1N1CCN(S(=O)(=O)c2cccc3c(N(C)C)cccc23)CC1` are 730 a.u and 6.78.

`COc1ccc(NS(=O)(=O)c2ccc(-c3ncc(-c4ccc(N(C)C)cc4)o3)cc2)cc1N1CCNCC1`: the result in test [3] was inactive. Besides, the pKi in test [2] is 6.28.

With `COc1ccc(NS(=O)(=O)c2cccc3c(N(C)C)cccc23)cc1N1CCN(CCCCCCCCNS(=O)(=O)c2cccc3c(N(C)C)cccc23)CC1`, the Activity in test [1] stood at 450 a.u. Further, in test [2], the negative logarithm of the Ki (pKi) is 6.71. For `COc1ccc(N(CCCCCCCCNS(=O)(=O)c2cccc3c(N(C)C)cccc23)S(=O)(=O)c2sc3ccc(Cl)cc3c2C)cc1N1CCNCC1`, the Activity in test [1] is greater than 1000 a.u. The same compound showed a pKi in test [2] of 6.67. As to `COc1ccc(N(S(=O)(=O)c2sc3ccc(Cl)cc3c2C)S(=O)(=O)c2cccc3c(N(C)C)cccc23)cc1N1CCNCC1`, the Activity in test [1] was 19 a.u. In addition, the pKi in test [2] is 7.57. For the compound `COc1ccc(NS(=O)(=O)c2sc3ccc(Cl)cc3c2C)cc1N1CCN(CCCCCCNC(=O)CCCC[C@@H]2SC[C@@H]3NC(=O)N[C@@H]32)CC1`, the negative-log Ki (pKi) in test [2] is 7.05. In the case of `COc1ccc(N(CCCCNS(=O)(=O)c2cccc3c(N(C)C)cccc23)S(=O)(=O)c2sc3ccc(Cl)cc3c2C)cc1N1CCNCC1`, in test [1], the Activity stood at 221 a.u. In addition, the negative-log Ki (pKi) in test [2] is 6.13.

In the case of `COc1ccc(NS(=O)(=O)c2cccc3c(N(C)C)cccc23)cc1N1CCN(CCCCCCNS(=O)(=O)c2cccc3c(N(C)C)cccc23)CC1`, the Activity in test [1] came out at 287 a.u. The same compound showed a negative logarithm of the Ki (pKi) in test [2] of 6.26.
